Source: ChEMBL document CHEMBL1212734, “In vitro pharmacodynamics of levofloxacin and other aerosolized antibiotics under multiple conditions relevant to chronic pulmonary infection in cystic fibrosis” (2010)
Values after ≈ are worked out from the molar mass of the structure shown.

Key:
Assay type in all cases: functional
[1] = test system: Pseudomonas aeruginosa; assay: Antibacterial activity against Pseudomonas aeruginosa PA899 assessed as time required for reduction of bacterial load to 3 log CFU/ml at 0.6 mg/ml up to 48 hrs by time-kill assay
Summary of the method: (§1)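 Overnight cultures were diluted and grown at 37°C to OD600 ≈0.3, then set at 5 × 10^5–1 × 10^6 CFU/ml in 10 ml CAMHB. Drug was added at 0.2, 0.6 or 2.0 mg/ml, and cultures were shaken at 37°C. Samples taken at 0, 0.5, 1, 2, 4, 8 and 24 h were washed twice in CAMHB, diluted in saline and plated on Mueller-Hinton agar. Plates were incubated up to 48 h before colony counting.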

[2] = test system: Pseudomonas aeruginosa; assay: Antibacterial activity against Pseudomonas aeruginosa PA880 assessed as time required for reduction of bacterial load to 3 log CFU/ml at 2 mg/ml up to 48 hrs by time-kill assay; summary of the method: as §1
[3] = test system: Staphylococcus aureus; assay: Antibacterial activity against methicillin-sensitive Staphylococcus aureus by broth dilution method
[4] = test system: Pseudomonas aeruginosa; assay: Antibacterial activity against Pseudomonas aeruginosa PA1042 assessed as time required for reduction of bacterial load to 3 log CFU/ml at 0.6 mg/ml up to 48 hrs by time-kill assay; summary of the method: as §1
[5] = test system: Pseudomonas aeruginosa; assay: Antibacterial activity against Pseudomonas aeruginosa PA5020 assessed as time required for reduction of bacterial load to 3 log CFU/ml at 0.2 mg/ml up to 48 hrs by time-kill assay; summary of the method: as §1
[6] = test system: Pseudomonas aeruginosa; assay: Antibacterial activity against Pseudomonas aeruginosa PA881 by broth dilution method
Summary of the method: (§2)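 Broth microdilution MIC per CLSI reference method; twofold serial dilutions in cation-adjusted Mueller-Hinton broth. […] Endpoint read by OD600 and confirmed visually.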

[7] = test system: Staphylococcus aureus; assay: Antibacterial activity against methicillin-resistant Staphylococcus aureus by broth dilution method; summary of the method: as §2
[8] = test system: Pseudomonas aeruginosa; assay: Antibacterial activity against Pseudomonas aeruginosa PA876 assessed as time required for reduction of bacterial load to 3 log CFU/ml at 0.2 mg/ml up to 48 hrs by time-kill assay; summary of the method: as §1
[9] = test system: Pseudomonas aeruginosa; assay: Antibacterial activity against Pseudomonas aeruginosa PA861 assessed as time required for reduction of bacterial load to 3 log CFU/ml at 0.6 mg/ml up to 48 hrs by time-kill assay; summary of the method: as §1
[10] = test system: Pseudomonas aeruginosa; assay: Antibacterial activity against Pseudomonas aeruginosa PA1022 assessed as time required for reduction of bacterial load to 3 log CFU/ml at 2 mg/ml up to 48 hrs by time-kill assay; summary of the method: as §1
[11] = test system: Pseudomonas aeruginosa; assay: Antibacterial activity against Pseudomonas aeruginosa PA5026 assessed as time required for reduction of bacterial load to 3 log CFU/ml at 0.6 mg/ml up to 48 hrs by time-kill assay; summary of the method: as §1
[12] = test system: Pseudomonas aeruginosa; assay: Antibacterial activity against Pseudomonas aeruginosa PA1054 assessed as time required for reduction of bacterial load to 3 log CFU/ml at 0.6 mg/ml up to 48 hrs by time-kill assay; summary of the method: as §1
[13] = test system: Pseudomonas aeruginosa; assay: Antibacterial activity against Pseudomonas aeruginosa PA899 by broth dilution method; summary of the method: as §2
[14] = test system: Pseudomonas aeruginosa; assay: Antibacterial activity against Pseudomonas aeruginosa PA1022 assessed as time required for reduction of bacterial load to 3 log CFU/ml at 0.6 mg/ml up to 48 hrs by time-kill assay; summary of the method: as §1
[15] = test system: Pseudomonas aeruginosa; assay: Antibacterial activity against Pseudomonas aeruginosa PA881 assessed as time required for reduction of bacterial load to 3 log CFU/ml at 0.6 mg/ml up to 48 hrs by time-kill assay; summary of the method: as §1
[16] = test system: Pseudomonas aeruginosa; assay: Antibacterial activity against Pseudomonas aeruginosa PA899 assessed as time required for reduction of bacterial load to 3 log CFU/ml at 2 mg/ml up to 48 hrs by time-kill assay; summary of the method: as §1
[17] = test system: Achromobacter xylosoxidans; assay: Antibacterial activity against Alcaligenes xylosoxidans by broth dilution method
[18] = test system: Pseudomonas aeruginosa; assay: Antibacterial activity against Pseudomonas aeruginosa PA5063 by broth dilution method; summary of the method: as §2
[19] = test system: Pseudomonas aeruginosa; assay: Antibacterial activity against Pseudomonas aeruginosa PA861 assessed as time required for reduction of bacterial load to 3 log CFU/ml at 2 mg/ml up to 48 hrs by time-kill assay; summary of the method: as §1
[20] = test system: Pseudomonas aeruginosa; assay: Antibacterial activity against Pseudomonas aeruginosa PA5026 assessed as time required for reduction of bacterial load to 3 log CFU/ml at 0.2 mg/ml up to 48 hrs by time-kill assay; summary of the method: as §1
[21] = test system: Pseudomonas aeruginosa; assay: Antibacterial activity against Pseudomonas aeruginosa PA5043 assessed as time required for reduction of bacterial load to 3 log CFU/ml at 2 mg/ml up to 48 hrs by time-kill assay; summary of the method: as §1
[22] = test system: Pseudomonas aeruginosa; assay: Antibacterial activity against Pseudomonas aeruginosa PA5043 assessed as time required for reduction of bacterial load to 3 log CFU/ml at 0.2 mg/ml up to 48 hrs by time-kill assay; summary of the method: as §1
[23] = test system: Pseudomonas aeruginosa; assay: Antibacterial activity against Pseudomonas aeruginosa by broth dilution method; summary of the method: as §2
[24] = test system: Pseudomonas aeruginosa; assay: Antibacterial activity against Pseudomonas aeruginosa PA881 assessed as time required for reduction of bacterial load to 3 log CFU/ml at 0.2 mg/ml up to 48 hrs by time-kill assay; summary of the method: as §1
[25] = test system: Pseudomonas aeruginosa; assay: Antibacterial activity against Pseudomonas aeruginosa ATCC 27853 assessed as inhibition of biofilm formation by microtiter plate reader assay
[26] = test system: Pseudomonas aeruginosa; assay: Antibacterial activity against Pseudomonas aeruginosa PA5043 assessed as time required for reduction of bacterial load to 3 log CFU/ml at 0.6 mg/ml up to 48 hrs by time-kill assay; summary of the method: as §1
[27] = test system: Pseudomonas aeruginosa; assay: Antibacterial activity against Pseudomonas aeruginosa PA1054 assessed as time required for reduction of bacterial load to 3 log CFU/ml at 2 mg/ml up to 48 hrs by time-kill assay; summary of the method: as §1
[28] = test system: Pseudomonas aeruginosa; assay: Antibacterial activity against Pseudomonas aeruginosa PA876 assessed as time required for reduction of bacterial load to 3 log CFU/ml at 0.6 mg/ml up to 48 hrs by time-kill assay; summary of the method: as §1
[29] = test system: Pseudomonas aeruginosa; assay: Antibacterial activity against Pseudomonas aeruginosa PA5020 by broth dilution method
[30] = test system: Pseudomonas aeruginosa; assay: Antibacterial activity against Pseudomonas aeruginosa PA861 by broth dilution method; summary of the method: as §2
[31] = test system: Pseudomonas aeruginosa; assay: Antibacterial activity against Pseudomonas aeruginosa ATCC 27853 assessed as time required for reduction of bacterial load to 3 log CFU/ml at 0.2 mg/ml up to 48 hrs by time-kill assay
[32] = test system: Pseudomonas aeruginosa; assay: Antibacterial activity against Pseudomonas aeruginosa PA1054 by broth dilution method; summary of the method: as §2
[33] = test system: Pseudomonas aeruginosa; assay: Antibacterial activity against Pseudomonas aeruginosa PA1036 by broth dilution method; summary of the method: as §2
[34] = test system: Pseudomonas aeruginosa; assay: Antibacterial activity against Pseudomonas aeruginosa PA1054 assessed as time required for reduction of bacterial load to 3 log CFU/ml at 0.2 mg/ml up to 48 hrs by time-kill assay; summary of the method: as §1
[35] = test system: Pseudomonas aeruginosa; assay: Antibacterial activity against Pseudomonas aeruginosa PA5020 assessed as time required for reduction of bacterial load to 3 log CFU/ml at 2 mg/ml up to 48 hrs by time-kill assay; summary of the method: as §1
[36] = test system: Pseudomonas aeruginosa; assay: Antibacterial activity against Pseudomonas aeruginosa PA1042 assessed as time required for reduction of bacterial load to 3 log CFU/ml at 0.2 mg/ml up to 48 hrs by time-kill assay; summary of the method: as §1

C[C@H]1[C@H](NC(=O)/C(=N\OC(C)(C)C(=O)O)c2csc(N)n2)C(=O)N1S(=O)(=O)O [AZTREONAM]
Time [1]: 24 h
Time [2]: 4 h
MIC50 [3]: > 128 µg/mL
MIC90 [3]: > 128 µg/mL
Time [4]: 4 h
Time [5]: >24 h
MIC50 [6]: 2 µg/mL (≈ 4.59 µM)
MIC50 [7]: > 512 µg/mL
MIC90 [7]: > 512 µg/mL
Time [8]: >24 h
Time [9]: >24 h
Time [10]: 24 h
Time [11]: >24 h
Time [12]: 24 h
MIC [13]: 8 µg/mL (≈ 18.4 µM)
Time [14]: >24 h
Time [15]: 8 h
Time [16]: 24 h
MIC50 [17]: 64 µg/mL (≈ 147 µM)
MIC90 [17]: > 128 µg/mL
MIC [18]: 8 µg/mL (≈ 18.4 µM)
Time [19]: 24 h
Time [20]: >24 h
Time [21]: 2 h
Time [22]: 8 h
MIC50 [23]: 4 µg/mL (≈ 9.19 µM)
MIC90 [23]: 128 µg/mL (≈ 294 µM)
Time [24]: 8 h
BBC [25]: >256 µg/mL
Time [26]: 2 h
Time [27]: 24 h
Time [28]: >24 h
MIC [29]: 64 µg/mL (≈ 147 µM)
MIC [30]: 128 µg/mL (≈ 294 µM)
Time [31]: 24 h
MIC [32]: 8 µg/mL (≈ 18.4 µM)
MIC [33]: 32 µg/mL (≈ 73.5 µM)
Time [34]: 24 h
Time [35]: 24 h
Time [36]: 8 h

C[C@H]1COc2c(N3CCN(C)CC3)c(F)cc3c(=O)c(C(=O)O)cn1c23.C[C@H]1COc2c(N3CCN(C)CC3)c(F)cc3c(=O)c(C(=O)O)cn1c23.O [LEVOFLOXACIN]
Time [1]: <=0.5 hr
Time [2]: <=0.5 hr
MIC50 [3]: 0.125 µg/mL
MIC90 [3]: 0.25 µg/mL
Time [4]: <=0.5 hr
Time [5]: 4 h
MIC50 [6]: 4 µg/mL
MIC50 [7]: 4 µg/mL
MIC90 [7]: 32 µg/mL
Time [8]: <=0.5 hr
Time [9]: <=0.5 hr
Time [10]: <=0.5 hr
Time [11]: <=0.5 hr
Time [12]: <=0.5 hr
MIC [13]: 0.5 µg/mL
Time [14]: <=0.5 hr
Time [15]: <=0.5 hr
Time [16]: <=0.5 hr
MIC50 [17]: 4 µg/mL
MIC90 [17]: 16 µg/mL
MIC [18]: 0.5 µg/mL
Time [19]: <=0.5 hr
Time [20]: <=0.5 hr
Time [21]: <=0.5 hr
Time [22]: <=0.5 hr
MIC50 [23]: 2 µg/mL
MIC90 [23]: 8 µg/mL
Time [24]: <=0.5 hr
BBC [25]: 2 µg/mL
Time [26]: <=0.5 hr
Time [27]: <=0.5 hr
Time [28]: <=0.5 hr
MIC [29]: 16 µg/mL
MIC [30]: 32 µg/mL
Time [31]: <=0.5 hr
MIC [32]: 0.5 µg/mL
MIC [33]: 8 µg/mL
Time [34]: <=0.5 hr
Time [35]: 2 h
Time [36]: <=0.5 hr

NC[C@H]1O[C@H](O[C@H]2[C@H](O)[C@@H](O[C@H]3O[C@H](CO)[C@@H](O)[C@H](N)[C@H]3O)[C@H](N)C[C@@H]2N)[C@H](N)C[C@@H]1O [TOBRAMYCIN]
Time [1]: <=0.5 hr
Time [2]: <=0.5 hr
MIC50 [3]: 0.125 µg/mL (≈ 0.267 µM)
MIC90 [3]: 32 µg/mL (≈ 68.4 µM)
Time [4]: 1 h
Time [5]: 4 h
MIC50 [6]: 2 µg/mL (≈ 4.28 µM)
MIC50 [7]: 128 µg/mL (≈ 274 µM)
MIC90 [7]: > 128 µg/mL
Time [8]: 4 h
Time [9]: 8 h
Time [10]: 4 h
Time [11]: 1 h
Time [12]: <=0.5 hr
MIC [13]: 0.25 µg/mL (≈ 0.535 µM)
Time [14]: 4 h
Time [15]: <=0.5 hr
Time [16]: <=0.5 hr
MIC50 [17]: > 32 µg/mL
MIC90 [17]: > 32 µg/mL
MIC [18]: 0.25 µg/mL (≈ 0.535 µM)
Time [19]: 4 h
Time [20]: 2 h
Time [21]: 1 h
Time [22]: 2 h
MIC50 [23]: 2 µg/mL (≈ 4.28 µM)
MIC90 [23]: > 32 µg/mL
Time [24]: <=0.5 hr
BBC [25]: 1 µg/mL
Time [26]: 1 h
Time [27]: <=0.5 hr
Time [28]: 4 h
MIC [29]: 8 µg/mL (≈ 17.1 µM)
MIC [30]: 16 µg/mL (≈ 34.2 µM)
Time [31]: <=0.5 hr
MIC [32]: 0.25 µg/mL (≈ 0.535 µM)
MIC [33]: 1 µg/mL (≈ 2.14 µM)
Time [34]: <=0.5 hr
Time [35]: 2 h
Time [36]: 1 h
